Assay results reported in ChEMBL document CHEMBL1671641, “1,5-benzodiazepines, a novel class of hepatitis C virus polymerase nonnucleoside inhibitors” (Antimicrob Agents Chemother, 2008).
pEC50, pIC50: −log10 of the molar value.

Assays:
[1] = Cytotoxicity against CMV-Luc transfected human HuH7 cells after 5 days; format: cell-based, Huh-7; settings: huh-7, 120 h, 120 h
Hepatitis C virus [2] = assay: Inhibition of Hepatitis C virus 1b J4 recombinant NS5B Cdelta 21 RNA dependent RNA polymerase overexpressed in Escherichia coli BL21 (DE3) by RdRp primer-dependent transcription assay; parameters: species or system Hepatitis C virus subtype 1b
Hepatitis C virus [3] = assay: Antiviral activity against Hepatitis C virus 1b infected in human HuH7 cells assessed as inhibition of viral replication after 3 days by luciferase reporter assay; format: functional, organism-based, Hepacivirus hominis, genotype 1b, Huh-7; settings: huh-7
Procedure, shortened: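 HCV 1b subgenomic luciferase reporter replicon (clone ET) cells, 2,500 per well, were exposed to a nine-point 1/4 dilution series for 3 days. Replication was read as luciferase activity. Values are means ± SD from 2 to 23 independent experiments run in quadruplicate.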

Hepatitis C virus [4] = assay: Non competitive inhibition of Hepatitis C virus 1b J4 recombinant NS5B Cdelta 21 RNA dependent RNA polymerase overexpressed in Escherichia coli BL21 (DE3) in presence of radiolabeled 20 nM GTP; parameters: species or system Hepatitis C virus subtype 1b
Procedure, shortened: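 Primer-dependent RdRp assay using purified C-terminally truncated NS5BΔ21 (genotype 1b J4) expressed in E. coli BL21(DE3). Enzyme was incubated with a poly(rC)/oligo(rG13) template, radiolabeled GTP at 20 nM, and a range of inhibitor concentrations. IC50 was derived by nonlinear regression of the dose-response curves. The run was done once in quadruplicate, reported as means ± SEM.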

Hepatitis C virus [5] = assay: Inhibition of Hepatitis C virus 1b J4 recombinant NS5B Cdelta 21 RNA dependent RNA polymerase overexpressed in Escherichia coli BL21 (DE3) assessed as [alpha-33P]UTP incorporation by RdRp primer-independent transcription assay; parameters: species or system Hepatitis C virus subtype 1b
Procedure, shortened: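 De novo (primer-independent) RdRp assay: 190 nM NS5BΔ21 (1b J4) with 86 nM HCV 3′ UTR template RNA, 0.5 mM each ATP/GTP/CTP, 10 μM UTP plus [α-³³P]UTP, in 20 mM Tris-HCl pH 7.5, 1 mM DTT, 5 mM MgCl₂, 20 mM NaCl. Incubated 2 h at room temperature, stopped with EDTA/tRNA, TCA-precipitated on filters, and scintillation-counted. Quadruplicate.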

MT4 = assay: Cytotoxicity against LTR-Luc transfected human MT4 cells […] after 3 days by ATPLite assay; format: cell-based; settings: mt4, 72 h, 72 h
Hepatitis C virus [6] = assay: Non competitive inhibition of Hepatitis C virus 1b J4 recombinant NS5B Cdelta 21 RNA dependent RNA polymerase overexpressed in Escherichia coli BL21 (DE3) in presence of radiolabeled 200 uM GTP

CC(=O)N1c2ccccc2NC2=C(C(=O)CC(C)(C)C2)C1c1ccc(OCc2ccccc2)c(Cl)c1 (single isomer, unassigned; 4a)
CC50 [1]: > 32000 nM
pIC50 (Hepatitis C virus [2]): 6.00
pEC50 (Hepatitis C virus [3]): 5.72
pIC50 (Hepatitis C virus [4]): 6.00
pIC50 (Hepatitis C virus [5]): 6.05
CC50 (MT4): 16400 nM
pIC50 (Hepatitis C virus [6]): 5.89
